Legend:
[1] = Inhibition of GST-tagged human EGFR D770GY mutant using poly(Glu, Tyr) 4:1 substrate incubated for 120 mins by kinase-Glo plus luminescent kinase assay
[2] = Inhibition of GST-tagged human HER2 V777_G778insCG mutant mutant using poly(Glu, Tyr) 4:1 substrate incubated for 120 mins by kinase-Glo plus luminescent kinase assay
[3] = molecular target: Receptor tyrosine-protein kinase erbB-2 (Homo sapiens) (UniProt P04626); assay: Binding affinity to wild-type human partial length ERBB2 (K646 to V1225 residues) expressed in mammalian expression system assessed as residual binding level at 10000 nM by Kinomescan method relative to control
Chain of Receptor tyrosine-protein kinase erbB-2 (Homo sapiens) (P04626 whole entry, the tested form may be a part): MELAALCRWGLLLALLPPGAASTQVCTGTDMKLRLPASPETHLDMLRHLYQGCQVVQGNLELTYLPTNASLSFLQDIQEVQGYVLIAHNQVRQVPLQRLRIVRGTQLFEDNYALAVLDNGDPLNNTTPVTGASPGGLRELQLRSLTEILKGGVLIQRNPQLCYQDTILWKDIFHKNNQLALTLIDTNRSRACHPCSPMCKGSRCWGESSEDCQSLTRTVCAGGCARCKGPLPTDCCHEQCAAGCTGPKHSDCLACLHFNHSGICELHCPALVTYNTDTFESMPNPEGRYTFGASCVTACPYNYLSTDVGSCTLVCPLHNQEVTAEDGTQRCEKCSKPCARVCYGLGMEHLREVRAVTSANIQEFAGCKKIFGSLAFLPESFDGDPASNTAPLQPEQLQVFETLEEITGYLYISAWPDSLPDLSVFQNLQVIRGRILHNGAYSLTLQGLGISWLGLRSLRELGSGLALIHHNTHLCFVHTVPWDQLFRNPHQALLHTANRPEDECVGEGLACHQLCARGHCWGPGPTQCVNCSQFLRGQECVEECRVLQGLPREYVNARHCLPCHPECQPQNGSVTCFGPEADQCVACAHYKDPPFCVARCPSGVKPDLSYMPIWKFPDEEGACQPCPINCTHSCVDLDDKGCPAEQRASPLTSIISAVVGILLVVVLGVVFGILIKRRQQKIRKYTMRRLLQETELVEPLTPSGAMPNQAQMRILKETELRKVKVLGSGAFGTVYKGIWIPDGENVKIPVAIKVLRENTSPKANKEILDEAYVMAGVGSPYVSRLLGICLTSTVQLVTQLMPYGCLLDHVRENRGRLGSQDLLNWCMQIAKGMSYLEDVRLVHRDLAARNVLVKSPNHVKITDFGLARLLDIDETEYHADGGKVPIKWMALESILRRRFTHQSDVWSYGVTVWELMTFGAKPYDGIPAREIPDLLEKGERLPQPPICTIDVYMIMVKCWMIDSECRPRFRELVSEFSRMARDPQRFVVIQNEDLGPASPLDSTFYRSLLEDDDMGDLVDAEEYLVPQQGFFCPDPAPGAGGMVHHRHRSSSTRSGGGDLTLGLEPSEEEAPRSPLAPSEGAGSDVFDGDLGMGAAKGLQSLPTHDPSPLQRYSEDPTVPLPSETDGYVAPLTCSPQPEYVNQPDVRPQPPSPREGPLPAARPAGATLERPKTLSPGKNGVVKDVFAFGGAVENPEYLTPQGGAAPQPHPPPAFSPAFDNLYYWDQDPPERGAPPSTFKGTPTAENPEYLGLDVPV
Procedure, shortened: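 KINOMEscan competition-binding profiling at a single concentration of 10,000 nM across a panel that included 395 non-mutant kinases. Binding is read out as percent of control. Kinases with less than 10% of control were counted as hits for the S(10) selectivity score, which is the number of non-mutant hits divided by the number of non-mutant kinases tested.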

[4] = molecular target: Tyrosine-protein kinase BTK (Homo sapiens) (UniProt Q06187); assay: Binding affinity to wild-type human full length BTK (M1 to S659 residues) expressed in mammalian expression system assessed as residual binding level at 10000 nM by Kinomescan method relative to control
Chain of Tyrosine-protein kinase BTK (Homo sapiens) (Q06187 whole entry, the tested form may be a part): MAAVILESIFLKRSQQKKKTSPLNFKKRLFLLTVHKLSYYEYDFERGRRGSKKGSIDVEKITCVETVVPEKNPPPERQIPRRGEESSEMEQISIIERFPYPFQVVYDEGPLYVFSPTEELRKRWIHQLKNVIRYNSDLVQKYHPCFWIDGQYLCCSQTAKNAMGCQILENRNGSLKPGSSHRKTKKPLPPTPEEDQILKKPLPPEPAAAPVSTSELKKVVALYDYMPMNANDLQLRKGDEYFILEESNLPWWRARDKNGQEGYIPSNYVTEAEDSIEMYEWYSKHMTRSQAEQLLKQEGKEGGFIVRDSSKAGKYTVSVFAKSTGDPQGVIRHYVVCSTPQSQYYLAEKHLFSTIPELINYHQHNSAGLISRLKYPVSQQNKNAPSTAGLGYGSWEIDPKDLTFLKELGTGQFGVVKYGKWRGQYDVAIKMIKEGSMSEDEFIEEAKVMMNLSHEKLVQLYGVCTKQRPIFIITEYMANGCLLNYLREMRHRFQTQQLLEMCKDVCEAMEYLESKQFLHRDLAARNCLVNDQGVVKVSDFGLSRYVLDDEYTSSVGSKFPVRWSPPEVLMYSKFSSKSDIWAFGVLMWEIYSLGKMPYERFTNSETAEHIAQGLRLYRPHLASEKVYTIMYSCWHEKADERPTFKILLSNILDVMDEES
Procedure, shortened: (§1)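 KINOMEScan competition binding panel run at 10,000 nM compound, with results expressed as percent of control binding. S(10) is the fraction of non-mutant kinases below 10% of control, out of 395 tested.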

[5] = molecular target: Tyrosine-protein kinase Blk (Homo sapiens) (UniProt P51451); assay: Binding affinity to wild-type human partial length BLK (G211 to L503 residues) expressed in bacterial expression system assessed as residual binding level at 10000 nM by Kinomescan method relative to control; procedure, shortened: as §1
Chain of Tyrosine-protein kinase Blk (Homo sapiens) (P51451 2-505 limits assumed): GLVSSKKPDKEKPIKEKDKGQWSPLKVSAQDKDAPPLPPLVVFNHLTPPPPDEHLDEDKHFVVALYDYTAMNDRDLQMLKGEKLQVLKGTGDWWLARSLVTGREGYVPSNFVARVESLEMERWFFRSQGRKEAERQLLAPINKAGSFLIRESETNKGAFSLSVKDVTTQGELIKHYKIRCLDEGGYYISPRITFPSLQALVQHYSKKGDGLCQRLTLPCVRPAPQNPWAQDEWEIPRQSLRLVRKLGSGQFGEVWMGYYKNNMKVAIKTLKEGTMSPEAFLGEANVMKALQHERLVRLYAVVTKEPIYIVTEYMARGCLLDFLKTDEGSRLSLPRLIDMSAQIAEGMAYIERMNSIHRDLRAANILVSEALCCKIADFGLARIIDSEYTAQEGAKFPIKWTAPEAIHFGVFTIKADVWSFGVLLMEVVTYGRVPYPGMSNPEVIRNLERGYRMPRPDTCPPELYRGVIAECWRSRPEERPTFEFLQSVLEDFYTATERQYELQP

[6] = molecular target: T1, Cytoplasmic tyrosine-protein kinase BMX (Homo sapiens) (UniProt P51813); assay: Binding affinity to wild-type human full length BMX (M1 to H675 residues) expressed in bacterial expression system assessed as residual binding level at 10000 nM by Kinomescan method relative to control; procedure, shortened: as §1
T1 sequence (whole entry): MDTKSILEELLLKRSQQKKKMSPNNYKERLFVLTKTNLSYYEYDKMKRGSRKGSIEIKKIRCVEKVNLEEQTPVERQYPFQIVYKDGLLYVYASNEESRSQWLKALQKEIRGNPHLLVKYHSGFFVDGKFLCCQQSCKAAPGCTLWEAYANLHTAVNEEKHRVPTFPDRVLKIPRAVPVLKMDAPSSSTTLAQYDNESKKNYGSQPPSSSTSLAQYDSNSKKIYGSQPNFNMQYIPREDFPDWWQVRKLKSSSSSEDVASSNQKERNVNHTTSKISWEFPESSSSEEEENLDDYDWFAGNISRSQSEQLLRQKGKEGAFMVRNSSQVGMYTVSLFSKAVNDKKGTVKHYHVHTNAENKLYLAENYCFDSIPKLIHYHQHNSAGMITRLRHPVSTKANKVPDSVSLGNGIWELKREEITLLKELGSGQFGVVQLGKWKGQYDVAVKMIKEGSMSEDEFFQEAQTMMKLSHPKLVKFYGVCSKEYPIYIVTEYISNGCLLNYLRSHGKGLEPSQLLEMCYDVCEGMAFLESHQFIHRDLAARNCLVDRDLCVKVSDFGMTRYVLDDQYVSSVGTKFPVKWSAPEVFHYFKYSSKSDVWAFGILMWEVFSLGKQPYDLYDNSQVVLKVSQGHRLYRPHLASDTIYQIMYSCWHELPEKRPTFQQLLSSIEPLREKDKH

[7] = molecular target: Receptor tyrosine-protein kinase erbB-4 (Homo sapiens) (UniProt Q15303); assay: Binding affinity to wild-type human partial length ERBB4 (L690 to K994 residues) expressed in bacterial expression system assessed as residual binding level at 10000 nM by Kinomescan method relative to control; procedure, shortened: as §1
Chain of Receptor tyrosine-protein kinase erbB-4 (Homo sapiens) (Q15303 whole entry, the tested form may be a part): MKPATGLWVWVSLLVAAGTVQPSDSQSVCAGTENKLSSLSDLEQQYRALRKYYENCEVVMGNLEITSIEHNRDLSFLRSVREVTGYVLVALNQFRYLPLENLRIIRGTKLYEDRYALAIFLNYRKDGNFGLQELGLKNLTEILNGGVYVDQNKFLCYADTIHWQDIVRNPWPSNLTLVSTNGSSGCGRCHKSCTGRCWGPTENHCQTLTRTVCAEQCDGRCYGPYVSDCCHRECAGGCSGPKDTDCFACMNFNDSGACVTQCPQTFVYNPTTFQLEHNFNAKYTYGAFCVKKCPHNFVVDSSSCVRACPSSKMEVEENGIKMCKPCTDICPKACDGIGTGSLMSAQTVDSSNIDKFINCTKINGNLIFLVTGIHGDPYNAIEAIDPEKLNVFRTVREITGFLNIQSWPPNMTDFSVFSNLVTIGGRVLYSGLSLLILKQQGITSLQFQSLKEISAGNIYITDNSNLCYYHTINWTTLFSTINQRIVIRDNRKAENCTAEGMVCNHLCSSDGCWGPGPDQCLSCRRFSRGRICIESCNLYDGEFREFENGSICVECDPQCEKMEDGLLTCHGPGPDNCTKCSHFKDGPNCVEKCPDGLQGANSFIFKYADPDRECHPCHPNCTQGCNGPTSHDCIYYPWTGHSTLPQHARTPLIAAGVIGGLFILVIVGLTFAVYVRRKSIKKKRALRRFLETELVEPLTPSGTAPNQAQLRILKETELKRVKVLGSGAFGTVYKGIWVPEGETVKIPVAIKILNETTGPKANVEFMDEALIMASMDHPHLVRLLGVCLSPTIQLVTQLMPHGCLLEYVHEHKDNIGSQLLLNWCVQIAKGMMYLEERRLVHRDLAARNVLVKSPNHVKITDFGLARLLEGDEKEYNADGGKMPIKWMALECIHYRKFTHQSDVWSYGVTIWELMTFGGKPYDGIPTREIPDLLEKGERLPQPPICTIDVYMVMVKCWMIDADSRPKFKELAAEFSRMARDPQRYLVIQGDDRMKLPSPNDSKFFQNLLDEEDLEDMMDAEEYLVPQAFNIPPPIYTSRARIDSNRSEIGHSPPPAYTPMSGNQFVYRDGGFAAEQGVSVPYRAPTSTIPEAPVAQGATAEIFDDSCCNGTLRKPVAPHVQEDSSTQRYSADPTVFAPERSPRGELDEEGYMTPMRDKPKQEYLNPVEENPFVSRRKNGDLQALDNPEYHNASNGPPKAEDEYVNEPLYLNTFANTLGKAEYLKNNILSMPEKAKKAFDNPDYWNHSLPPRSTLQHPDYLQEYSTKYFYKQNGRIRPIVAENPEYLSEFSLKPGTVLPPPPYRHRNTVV

[8] = molecular target: T2, Tyrosine-protein kinase Tec (Homo sapiens) (UniProt P42680); assay: Binding affinity to wild-type human partial length TEC (L341 to D620 residues) expressed in bacterial expression system assessed as residual binding level at 10000 nM by Kinomescan method relative to control; procedure, shortened: as §1
T2 sequence (whole entry): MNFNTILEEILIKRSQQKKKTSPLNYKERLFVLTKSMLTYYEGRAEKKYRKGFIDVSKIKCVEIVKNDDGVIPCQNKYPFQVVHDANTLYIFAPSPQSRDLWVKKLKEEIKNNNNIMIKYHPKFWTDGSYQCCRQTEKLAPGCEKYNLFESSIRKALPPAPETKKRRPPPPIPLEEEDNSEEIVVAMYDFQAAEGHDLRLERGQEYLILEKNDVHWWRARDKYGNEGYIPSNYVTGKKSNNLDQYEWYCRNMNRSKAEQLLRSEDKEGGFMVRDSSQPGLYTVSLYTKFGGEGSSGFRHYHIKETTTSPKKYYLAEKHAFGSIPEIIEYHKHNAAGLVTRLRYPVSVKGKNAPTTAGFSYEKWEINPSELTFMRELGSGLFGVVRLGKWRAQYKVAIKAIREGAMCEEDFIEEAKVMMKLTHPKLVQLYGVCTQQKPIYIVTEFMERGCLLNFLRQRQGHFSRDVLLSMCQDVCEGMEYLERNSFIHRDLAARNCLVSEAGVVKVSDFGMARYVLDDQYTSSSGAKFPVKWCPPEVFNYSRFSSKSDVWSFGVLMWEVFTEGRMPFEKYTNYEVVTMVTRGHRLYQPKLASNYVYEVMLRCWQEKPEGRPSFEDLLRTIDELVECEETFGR

[9] = Toxicity in athymic NU-Fox1nu nude mouse xenografted with human HCC827 cells assessed as effect on body weight at 20 to 50 mg/kg, po dosed via gavage for 5 days/week for 2 consecutive weeks; format: organism-based; conditions: in vivo, 120 h
Procedure, shortened: (§2)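 Male athymic NU-Fox1nu nude mice, 6–8 weeks old, were inoculated subcutaneously at the left flank with 5x10^6 HCC827 (exon 19 Del E746_A750) cells. Oral gavage began at a mean tumor size of about 500 mm³, in 1% methylcellulose/0.5% Tween 80/98.5% water, once daily on days 1-5 and 8-12. Tumor volume (V = 0.5 a × b², caliper) and body weight were tracked.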

[10] = Toxicity in athymic NU-Fox1nu nude mouse xenografted with human HCC827 cells assessed as induction of adverse effects at 20 to 50 mg/kg, po dosed via gavage for 5 days/week for 2 consecutive weeks; format: organism-based; conditions: in vivo, 120 h; procedure, shortened: as §2
[11] = Oral bioavailability in rat at 23.6 mg/kg; format: ADME, organism-based; conditions: in vivo
Procedure, shortened: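 Rat pharmacokinetics: single IV injection at 5 mg/kg or oral dosing at 20 mg/kg (23.6 mg/kg oral for one compound). Plasma parameters t1/2, CL, Vss, AUC(0-inf), Cmax, Tmax and oral bioavailability F were derived from the concentration–time profiles.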

NCI-H1975 = conditions: Homo sapiens, at 312.5 to 20000 nM
in vivo [12] = conditions: rat, po, 23.6 mg/kg
in vivo [13] = conditions: rat, po, 23.6 mg/kg; remark: listed apart in the source

SMILES: CN(C)C/C=C/C(=O)Nc1cccc(-c2c(-c3ccccc3)oc3ncnc(N[C@H](CO)c4ccccc4)c23)c1
- IC50 [1]: 33 pM
- IC50 [2]: 203 pM
- Activity [3]: 0%
- Activity [4]: 3%
- Activity [5]: 0.25%
- Activity [6]: 4.8%
- Activity [7]: 0.05%
- Activity [8]: 5.6%
- Activity [9]: Non-Toxic
- Activity [10]: Non-Toxic
- bioavailability [11]: 41.5%
- inhibition (NCI-H1975): Dose-dependent effect
- AUC(0-inf) (in vivo [12]): 2980 ng·h/mL
- half-life (in vivo [13]): 3.4 h
